Laboratory results from ChEMBL document CHEMBL4837210 (Eur J Med Chem, 2021).

Key:
[1] = test system: Staphylococcus aureus; assay: Antibacterial activity against methicillin-resistant Staphylococcus aureus ATCC 43300 assessed as inhibition of bacterial growth by broth microdilution method; type: functional; conditions: time 24 hrs
How it was run: (§1)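 Broth microdilution MIC. A 0.5 McFarland suspension was diluted 10-fold and added at 1.5 × 10⁷ cfu/mL to 2-fold dilutions (0.125–64) in Mueller Hinton broth. Incubated aerobically 24 h at 37 °C. MIC was the lowest concentration with no visible turbidity.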

[2] = test system: Bacillus pumilus; assay: Ratio of MBC to MIC against penicillin-susceptible Bacillus pumilus CMCC 63202; type: functional
How it was run: (§2)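 MBC/MIC ratio from the broth microdilution MIC (24 h, 37 °C, MH broth) and the MBC (clear wells subcultured on tryptic soy agar, 24 h). A ratio ≤4 is read as bactericidal per CLSI.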

[3] = test system: Enterococcus faecium; assay: Antibacterial activity against vancomycin-susceptible Enterococcus faecium ATCC19434 assessed as bacterial growth inhibition incubated for 24 hrs by CLSI protocol based broth microdilution method; conditions: ATCC19434, 24 h
[4] = test system: Streptococcus pyogenes; assay: Antibacterial activity against erythromycin-resistant Streptococcus pyogenes 2 assessed as bacterial growth inhibition incubated for 24 hrs by CLSI protocol based broth microdilution method; type: functional
[5] = test system: Staphylococcus aureus; assay: Bactericidal activity against methicillin-resistant Staphylococcus aureus ATCC 43300 measured after 24 hrs by CLSI protocol based method; type: functional
How it was run: (§3)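 MBC after broth microdilution. After 24 h, aliquots from clear wells were plated on tryptic soy agar and incubated aerobically 24 h at 37 °C. MBC was the lowest concentration giving no colonies.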

[6] = test system: Bacillus subtilis; assay: Ratio of MBC to MIC against penicillin-susceptible Bacillus subtilis ATCC 9372; type: functional
How it was run: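 Ratio of MBC to MIC, both measured by broth microdilution in MH broth (37 °C, 24 h); MBC was scored by subculturing clear wells onto tryptic soy agar for 24 h. Following CLSI, a ratio of 4 or less counts as bactericidal.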

[7] = target: T1, Cell division protein FtsZ (Escherichia coli K-12, UniProt P0A9A6); assay: Inhibition of FtsZ in Escherichia coli assessed as disruption of Z ring formation
T1 sequence (P0A9A6 whole entry): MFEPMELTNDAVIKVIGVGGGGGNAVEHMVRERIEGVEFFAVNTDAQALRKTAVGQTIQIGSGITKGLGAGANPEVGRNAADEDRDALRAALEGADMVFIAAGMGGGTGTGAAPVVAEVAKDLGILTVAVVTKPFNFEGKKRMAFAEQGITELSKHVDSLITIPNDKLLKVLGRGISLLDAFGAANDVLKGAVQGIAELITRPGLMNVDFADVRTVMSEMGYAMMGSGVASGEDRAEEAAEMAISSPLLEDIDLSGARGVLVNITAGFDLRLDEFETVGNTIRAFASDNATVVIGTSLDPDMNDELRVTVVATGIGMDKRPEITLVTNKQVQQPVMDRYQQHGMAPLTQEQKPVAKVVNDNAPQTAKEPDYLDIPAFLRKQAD

[8] = test system: Bacillus pumilus; assay: Antibacterial activity against penicillin-susceptible Bacillus pumilus CMCC 63202 assessed as bacterial growth inhibition by broth dilution method; type: functional; conditions: time 24 hrs
How it was run: (§4)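 Broth microdilution in Mueller Hinton broth. A 0.5 McFarland suspension was diluted tenfold, giving an inoculum of 1.5 × 10⁷ cfu/mL. This was added to 2-fold serial compound dilutions from […]. Plates were incubated aerobically at 37 °C for 24 h. MIC was the lowest concentration with no visible turbidity.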

[9] = test system: Enterococcus faecalis; assay: Antibacterial activity against vancomycin-susceptible Enterococcus faecalis ATCC 29212 assessed as bacterial growth inhibition incubated for 24 hrs by CLSI protocol based broth microdilution method; type: functional
[10] = test system: Staphylococcus epidermidis; assay: Antibacterial activity against penicillin-resistant Staphylococcus epidermidis assessed as inhibition of bacterial growth measured by broth microdilution method; type: functional; conditions: time 24 hrs
[11] = test system: Bacillus subtilis; assay: Bactericidal activity against penicillin-susceptible Bacillus subtilis ATCC 9372 measured after 24 hrs by CLSI protocol based method; type: functional
How it was run: (§5)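 MBC followed on from the 24 h broth microdilution MIC plates. Aliquots from clear wells were spread on tryptic soy agar and incubated aerobically at 37 °C for 24 h. MBC was the minimum concentration giving no colonies.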

[12] = test system: Staphylococcus aureus; assay: Bactericidal activity against penicillin-resistant Staphylococcus aureus measured after 24 hrs by CLSI protocol based method; type: functional; how it was run: as §3
[13] = test system: Bacillus subtilis; assay: Antibacterial activity against penicillin-susceptible Bacillus subtilis ATCC 9372 assessed as bacterial growth inhibition incubated for 24 hrs by CLSI protocol based broth microdilution method; type: functional
[14] = test system: Staphylococcus aureus; assay: Ratio of MBC to MIC against erythromycin-susceptible Staphylococcus aureus ATCC 25923; type: functional; how it was run: as §2
[15] = test system: Staphylococcus aureus; assay: Antibacterial activity against Staphylococcus aureus assessed as inhibition of bacterial growth measured by broth microdilution method; type: functional; conditions: time 24 hrs; how it was run: as §4
[16] = test system: Staphylococcus epidermidis; assay: Bactericidal activity against penicillin-resistant Staphylococcus epidermidis measured after 24 hrs by CLSI protocol based method; type: functional; how it was run: as §3
[17] = test system: Staphylococcus aureus; assay: Antibacterial activity against penicillin-resistant Staphylococcus aureus assessed as inhibition of bacterial growth measured by broth microdilution method; type: functional; conditions: time 24 hrs; how it was run: as §1
[18] = test system: Staphylococcus epidermidis; assay: Ratio of MBC to MIC against penicillin-resistant Staphylococcus epidermidis; type: functional; how it was run: as §2
[19] = test system: Staphylococcus aureus; assay: Ratio of MBC to MIC against penicillin-resistant Staphylococcus aureus; type: functional; how it was run: as §2
[20] = test system: Staphylococcus aureus; assay: Bactericidal activity against erythromycin-susceptible Staphylococcus aureus ATCC 25923 measured after 24 hrs by CLSI protocol based method; type: functional; how it was run: as §3
[21] = test system: Escherichia coli; assay: Antibacterial activity against penicillin-susceptible Escherichia coli ATCC 25922 assessed as inhibition of bacterial growth measured by broth microdilution method; type: functional; conditions: time 24 hrs; how it was run: as §4
[22] = test system: Enterococcus faecium; assay: Antibacterial activity against vancomycin-resistant Enterococcus faecium ATCC 51559 assessed as bacterial growth inhibition incubated for 24 hrs by CLSI protocol based broth microdilution method; conditions: ATCC 51559, 24 h
[23] = target: T2, Cell division protein FtsZ (Bacillus subtilis, UniProt A5Z1V5); assay: Inhibition of FtsZ in Bacillus subtilis assessed as disruption of Z ring formation
T2 sequence (A5Z1V5 whole entry): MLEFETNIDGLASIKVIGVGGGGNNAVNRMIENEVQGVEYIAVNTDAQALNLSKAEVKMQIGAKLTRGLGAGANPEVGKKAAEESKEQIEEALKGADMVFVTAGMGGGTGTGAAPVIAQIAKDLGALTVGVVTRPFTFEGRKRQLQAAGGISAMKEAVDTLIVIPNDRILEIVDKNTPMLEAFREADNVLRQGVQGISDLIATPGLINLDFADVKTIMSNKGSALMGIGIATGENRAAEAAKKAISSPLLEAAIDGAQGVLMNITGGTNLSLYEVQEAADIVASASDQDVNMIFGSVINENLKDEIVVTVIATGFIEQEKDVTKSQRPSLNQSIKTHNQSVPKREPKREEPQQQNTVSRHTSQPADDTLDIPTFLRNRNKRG

[24] = test system: Staphylococcus aureus; assay: Antibacterial activity against erythromycin-susceptible Staphylococcus aureus ATCC 25923 assessed as bacterial growth inhibition incubated for 24 hrs by CLSI protocol based broth microdilution method; type: functional
[25] = test system: Pseudomonas aeruginosa; assay: Antibacterial activity against penicillin-susceptible Pseudomonas aeruginosa ATCC27853 assessed as bacterial growth inhibition incubated for 24 hrs by CLSI protocol based broth microdilution method; type: functional
[26] = test system: Streptococcus pyogenes; assay: Antibacterial activity against erythromycin-susceptible Streptococcus pyogenes clinical isolate 1 assessed as bacterial growth inhibition incubated for 24 hrs by CLSI protocol based broth microdilution method; type: functional
[27] = test system: Enterococcus faecalis; assay: Antibacterial activity against vancomycin-resistant Enterococcus faecalis ATCC 51299 assessed as bacterial growth inhibition incubated for 24 hrs by CLSI protocol based broth microdilution method; type: functional
[28] = test system: Bacillus pumilus; assay: Bactericidal activity against penicillin-susceptible Bacillus pumilus CMCC 63202 measured after 24 hrs by CLSI protocol based method; type: functional; how it was run: as §5

## C[n+]1cc2c3c(ccc2c2ccc4cc5c(cc4c21)OCO5)OCO3.[Cl-] [SANGUINARIUM CHLORIDE]
[1]
  MIC: 8 µg/mL
[2]
  Ratio: >64
[3]
  MIC: 64 µg/mL
[4]
  MIC: 2 µg/mL
[5]
  MBC: > 64 µg/mL
[6]
  Ratio: 16
[7]
  IC50: 12.5 µM
[8]
  MIC: 4 µg/mL
[9]
  MIC: 16 µg/mL
[10]
  MIC: 8 µg/mL
[11]
  MBC: 64 µg/mL
[12]
  MBC: 128 µg/mL
[13]
  MIC: 4 µg/mL
[14]
  Ratio: >32
[15]
  MIC: 8 µg/mL
[16]
  MIC: 64 µg/mL
[17]
  MIC: 16 µg/mL
[18]
  Ratio: 64
[19]
  Ratio: 8
[20]
  MBC: > 64 µg/mL
[21]
  MIC: 32 µg/mL
[22]
  MIC: 32 µg/mL
[23]
  IC50: 2.72 µM
[24]
  MIC: 4 µg/mL
[25]
  MIC: > 64 µg/mL
[26]
  MIC: 2 µg/mL
[27]
  MIC: 32 µg/mL
[28]
  MBC: > 64 µg/mL
